Most compounds without a hit are left out; they make up all but 4% or so of the library.
CHO parental Ca: counter-screen: ATP calcium response change in parental CHO cells; parental CHO-K1, ATP-induced calcium, Fluo-8 fluorescence; inhibition, % at 5.6 µM; 330,000 tested, 0.63% active; AID 463079;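 active = inhibition above that plate's mean sample inhibition plus 3 SD, cut at about 26% in these data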
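Assay system: untransfected parental CHO cell line. Also added: ATP agonist challenge. Dosing: one dose, 5.6 µM nominal. Measured by: Fluo-8 fluorescence. Read-out: % inhibition. Benchmarks: ATP wells versus no-ATP DMSO wells. Repeats: no replicates.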
OX1R antag-1: blocks the human orexin 1 receptor; OX1R-expressing cells, FRET antagonist read-out; inhibition, % at 6.6 µM; 330,000 tested, 1.8% active; AID 485270; in the data active = inhibition mostly above about 38%, no sharp cut-off; inactive = mostly below about 40%
Target sequence (O43613 whole entry, looked up): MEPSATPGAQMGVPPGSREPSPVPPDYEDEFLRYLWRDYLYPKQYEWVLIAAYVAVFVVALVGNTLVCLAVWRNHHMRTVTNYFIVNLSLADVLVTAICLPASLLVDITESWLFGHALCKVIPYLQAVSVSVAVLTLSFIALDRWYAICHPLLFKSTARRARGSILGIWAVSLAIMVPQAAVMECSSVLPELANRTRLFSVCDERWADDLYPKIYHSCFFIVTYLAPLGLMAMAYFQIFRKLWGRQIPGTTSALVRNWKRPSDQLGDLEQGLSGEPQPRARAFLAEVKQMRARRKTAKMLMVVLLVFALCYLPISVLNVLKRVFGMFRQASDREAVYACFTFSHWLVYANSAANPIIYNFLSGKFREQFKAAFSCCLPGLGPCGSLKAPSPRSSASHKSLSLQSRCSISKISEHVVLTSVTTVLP
OX1R antag-2: blocks the human orexin 1 receptor | inhibition, % at 5 µM | AID 434989 | CHO/OX1R cells, Fluo-8 calcium fluorescence, orexin A | 330,000 tested, 0.43% active;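 active = inhibition above its plate's threshold, mean inhibition of all tested compounds on the plate plus 3 SD, cut at about 37% in these data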
TAAR1 antagonist: human TAAR1 antagonism; 360,000 tested, 1.5% active; inhibition, % at 3 µM; CHO RD-HGA16 TAAR1, Fluo-8 calcium fluorescence, antagonist; Q96RJ0;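 active = inhibition above a per-plate cutoff, the mean inhibition of test compounds on that plate plus 3 SD, cut at about 49% in these data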
Target sequence (Q96RJ0 whole entry, looked up): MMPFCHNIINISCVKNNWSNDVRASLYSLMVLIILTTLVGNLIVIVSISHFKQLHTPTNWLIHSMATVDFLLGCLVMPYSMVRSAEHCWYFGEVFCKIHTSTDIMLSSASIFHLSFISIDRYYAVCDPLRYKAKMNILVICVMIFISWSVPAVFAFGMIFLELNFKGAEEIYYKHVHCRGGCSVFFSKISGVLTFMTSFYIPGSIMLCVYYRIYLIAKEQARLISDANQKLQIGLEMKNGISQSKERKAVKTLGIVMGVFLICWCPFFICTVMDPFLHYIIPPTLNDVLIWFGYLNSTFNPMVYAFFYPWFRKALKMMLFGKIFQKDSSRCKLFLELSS
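Material: CHO RD-HGA16 cells bearing hTAAR1; compound dosing: one-point dosing, 3 µM nominal final; schedule: dye loading 75 min at 37 °C, then 30 min room temperature; measured by: calcium fluorescence with Fluo-8; control set: vehicle and agonist controls; replication: n of 1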
TAAR1 agonist: human TAAR1 agonism; CHO RD-HGA16 TAAR1, Fluo-8 calcium fluorescence; vehicle wells 0%, saturating PEA agonist 100%; activation, % at 3 µM; 360,000 tested, 0.99% active; AID 624467;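 active = activation above the mean activation of all test compounds in the run plus 3 SD, cut at about 38% in these data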
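Test system: RD-HGA16 (CHO) cells co-expressing Gα16 and hTAAR1 / Benchmarks: DMSO vehicle as 0%, PEA at EC100 as 100% / Repeats: no replicates (n 1) / Measure: % activation from peak over basal fluorescence ratio, DMSO-to-PEA scaled / Timing: 17-24 h plating, Fluo-8 75 min 37 °C, 30 min RT / Technique: kinetic Fluo-8 calcium fluorescence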
TAAR1 ag conf: human TAAR1 agonism, confirmed. 2,400 tested, 82% active. shares compounds with TAAR1 agonist. activation, % at 3 µM. CHO RD-HGA16 TAAR1, Fluo-8 calcium fluorescence; scaled: DMSO 0%, maximal phenethylamine 100%. AID 651783;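 active = activation above a cutoff set at the run's mean compound activation plus 3 SD, cut at about 39% in these data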
Ga16 ag counter: nonselective agonism, TAAR1 counter-screen; shares compounds with TAAR1 agonist; CHO-Ga16 parental, Fluo-8 calcium fluorescence; normalized to maximal ATP response, DMSO zero; activation, % at 3 µM; 2,400 tested, 50% active;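 active = activation above the run cutoff, the mean activation over all tested wells plus 3 SD, cut at about 12% in these data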
TAAR1 desensitize: TAAR1 response desensitization, agonist counter-screen | shares compounds with TAAR1 agonist | CHO RD-HGA16 hTAAR1, Fluo-8 calcium, beta-PEA response inhibition | inhibition, % at 3 µM | 2,400 tested, 46% active | AID 651951;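 active = inhibition above the run cutoff, the mean inhibition of all test compounds plus 3 SD, cut at about 49% in these data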;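 also: beta-PEA stimulus applied at its EC80; loss of beta-PEA calcium signal after compound pretreatment read as receptor desensitization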
Ga16 antag count: nonselective Ga16 antagonism, counter-screen. shares compounds with TAAR1 agonist. CHO-Ga16 ATP-induced calcium, Fluo-8 fluorescence. inhibition, % at 3 µM. 2,400 tested, 39% active. AID 651952;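 active = inhibition above the plate's mean compound inhibition plus 3 SD, computed per plate, cut at about 22% in these data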
Of the large screens only hits and unclear results are named; the others gave an inactive call (follow-up assays come after a bar, where shown); ! = not active in a repeat.

O=C(Nc1ccccc1)Nc1nncs1	none (no result: TAAR1 antagonist, TAAR1 agonist) | Ga16 ag counter inactive | Ga16 antag count inactive
O=C(O)c1ccccc1C(=O)NCCc1ccc(Cl)cc1	TAAR1 agonist 60 | TAAR1 ag conf 61 | Ga16 ag counter inactive | TAAR1 desensitize inactive | Ga16 antag count inactive
COc1ccc(OCC(=O)N2CCc3ccccc3C2)cc1	none (no result: TAAR1 antagonist, TAAR1 agonist) | Ga16 ag counter inactive | Ga16 antag count inactive
O=C(CCCn1c(=S)[nH]c2cc3c(cc2c1=O)OCO3)NCCc1ccccc1Cl	TAAR1 agonist 52.2 | TAAR1 ag conf inactive | Ga16 ag counter inactive | TAAR1 desensitize inactive | Ga16 antag count inactive
CCc1cc2c(nc1CC)CCCN2S(=O)(=O)c1c(C)noc1C	none (no result: CHO parental Ca, OX1R antag-1, OX1R antag-2)
O=C(O)c1oc2ccccc2c1CSc1ccccn1	none
CCOC(=O)c1c(NC(=O)COC(=O)c2cccc([N+](=O)[O-])c2)sc(C(=O)N(C)C)c1C	none (no result: CHO parental Ca, OX1R antag-1, OX1R antag-2)
COC(=O)[C@]12C[C@H](CC(=O)N3CCCC3)C(=O)N(Cc3ccccc3)C1=C[C@H](C(C)(C)C)O[C@@H]2C	none (no result: CHO parental Ca, OX1R antag-1, OX1R antag-2)
Cc1cccc(C(=O)NC(=S)N2CCc3ccccc3C2)c1	TAAR1 agonist 62 | TAAR1 ag conf 65 | Ga16 ag counter inactive | TAAR1 desensitize inactive | Ga16 antag count inactive
O=C1CC(NCCc2ccccc2)C(=O)N1CCc1ccccc1 (stereo not given)	TAAR1 agonist 61 | TAAR1 ag conf 63 | Ga16 ag counter inactive | TAAR1 desensitize inactive | Ga16 antag count inactive
Cc1cc(/C=C2/SC(=O)NC2=O)c(C)n1-c1ccc(N2CCOCC2)cc1	TAAR1 agonist 54 | TAAR1 ag conf 60 | Ga16 ag counter 38 | TAAR1 desensitize inactive | Ga16 antag count 24
COc1cc(CCC(=O)N2CCN(c3ccc([N+](=O)[O-])cc3)CC2)cc(OC)c1OC	none
O=C(NCc1ccco1)c1cccc(-c2cncc3nccn23)c1	none (no result: CHO parental Ca, OX1R antag-1, OX1R antag-2)
Nc1[nH]c(C(=O)c2ccccc2)c(-c2ccc3ccccc3c2)c1C(=O)NC1CC1	none (no result: CHO parental Ca, OX1R antag-1, OX1R antag-2)
O=C(CCCCCn1c(=S)[nH]c2ccc(N3CCOCC3)cc2c1=O)NCCc1ccccc1	TAAR1 agonist 55.2 | TAAR1 ag conf 69.7 | Ga16 ag counter inactive | TAAR1 desensitize inactive | Ga16 antag count inactive
CCOC1=C2CN(S(=O)(=O)c3ccc(C)cc3)[C@@H](c3ccccc3)C[C@H]2[C@H]2C(=O)N(c3ccccc3)C(=O)[C@H]2C1	none (no result: CHO parental Ca, OX1R antag-1, OX1R antag-2)
COc1cc(OC)cc(C(=O)NNC(=O)c2nn(C)c(=O)c3ccccc23)c1	none
COc1cccc(-c2ccc3nnc(SCC(=O)N4CCCC4)n3n2)c1	none
Cc1cc(C(=O)NNC(=O)CN2C(=O)NC(C)(c3ccccc3)C2=O)c(C)o1 (stereo not given)	none
N=c1c2c(-c3ccccc3)c(-c3ccccc3)n(Cc3ccccc3)c2ncn1CCO	TAAR1 agonist 59 | TAAR1 ag conf 49 | Ga16 ag counter 20 | TAAR1 desensitize inactive | Ga16 antag count inactive
COc1ccc(NC(=O)N2CCc3ccccc3C2)cc1	TAAR1 agonist 51.7 (no result: CHO parental Ca, OX1R antag-1, OX1R antag-2) | TAAR1 ag conf 46.7 | Ga16 ag counter inactive | TAAR1 desensitize inactive | Ga16 antag count inactive
Cc1cccc(NC(=O)C(=O)NCc2ccc3c(c2)OCO3)c1C	TAAR1 agonist 56 | TAAR1 ag conf inactive | Ga16 ag counter inactive | TAAR1 desensitize inactive | Ga16 antag count inactive
COc1ccc(NC(=O)N2CCN(c3cccc(C(F)(F)F)c3)CC2)cc1	TAAR1 antagonist 94.4, TAAR1 agonist 89.1 | TAAR1 ag conf inactive | Ga16 ag counter inactive | TAAR1 desensitize inactive | Ga16 antag count 24.3
Nc1ccn([C@@H]2O[C@H](CNC(=O)[C@H]3CCC(=O)N3)[C@@H](O)[C@H]2O)c(=O)n1	none (no result: CHO parental Ca, OX1R antag-1, OX1R antag-2)
COc1cc(NC(=O)c2ccnc(N)c2)cc(C(=O)Nc2cccc(C(F)(F)F)c2)c1	none
CN1CCN(c2ccc(NC(=O)c3ccc([N+](=O)[O-])o3)cc2Cl)CC1	OX1R antag-1 54, TAAR1 agonist 45 | TAAR1 ag conf 55 | Ga16 ag counter inactive | TAAR1 desensitize inactive | Ga16 antag count inactive
Cc1ccc(C(=O)Nc2ccc(Br)cc2)cc1S(=O)(=O)Nc1ccccn1	TAAR1 agonist 66 | TAAR1 ag conf inactive | Ga16 ag counter inactive | TAAR1 desensitize inactive | Ga16 antag count inactive
CC(C)=NN/C(N)=N/C(=S)Nc1ccc(C)cc1	none
CCCn1cc(CN2CCC(Oc3ccc(C(=O)N4CCCC4)cc3)CC2)c(C)n1	none
CCOc1ccc2[nH]c(C(=O)N/N=C/c3ccccc3OC)cc2c1	none
CC(CCc1ccccc1)NCC#N (stereo not given)	TAAR1 agonist 53 | TAAR1 ag conf 51 | Ga16 ag counter inactive | TAAR1 desensitize inactive | Ga16 antag count inactive
CCOC(=O)Cn1c(=N)n(CCOc2ccc3ccccc3c2)c2ccccc21	TAAR1 agonist 58 | TAAR1 ag conf 57 | Ga16 ag counter 26 | TAAR1 desensitize 51 | Ga16 antag count 41
O=C(NCCc1cccs1)C1CC(c2ccccc2[N+](=O)[O-])=NO1 (stereo not given)	TAAR1 agonist 46 | TAAR1 ag conf 57 | Ga16 ag counter inactive | TAAR1 desensitize inactive | Ga16 antag count inactive
CN1Cc2cccc3c2C(Cc2ccccc2S3)C1 (stereo not given)	TAAR1 agonist 59 | TAAR1 ag conf 61 | Ga16 ag counter inactive | TAAR1 desensitize inactive | Ga16 antag count inactive
O=C(Nc1ccccc1)Nc1nccs1	TAAR1 agonist 47 | TAAR1 ag conf 85 | Ga16 ag counter inactive | TAAR1 desensitize 49 | Ga16 antag count inactive
Cc1c(NC(=O)C(C)Oc2cccc(F)c2)c(=O)n(-c2ccccc2)n1C (stereo not given)	none
CC(C)C[C@H](NC(=O)c1nc[nH]c1C(=O)NCCCCCNC(=O)OC(C)(C)C)C(=O)OCc1ccccc1	none
O=C(Nc1ccc2nccnc2c1)Nc1ccccc1Cl	none
O=C(Nc1ccc(C(=O)O)cc1)Nc1ccc([N+](=O)[O-])cc1	none

Screening results from PubChem BioAssay.
